Measurements gathered from unrelated publications.
Compare with care: the assays were run in different laboratories.
Target: Tyrosine-protein kinase Yes (YES1, Homo sapiens, UniProt P07947)

c1cnn2ncc(-c3ccnc(N4CCC45COC5)n3)c2c1 — remaining binding (binding; 1 µM): 72%
c1cncc(-c2cccc(Nc3nccc(NC4CCCCC4)n3)c2)c1 — remaining binding (binding, competition with immobilised ligand; 10 µM): 28%
Cc1ccc(-n2nc(C(C)(C)C)cc2NC(=O)Nc2ccc(-n3c(N)c(C(N)=O)c4nc5ccccc5nc43)cc2)cc1 — remaining binding (cell-free assay, competition with immobilised ligand; 1 µM): 9.6%
CCN1CCN(Cc2ccc(C(=O)Nc3ccc(C)c(Oc4ccc5c(c4)CC(=O)N5)c3)cc2C(F)(F)F)CC1 — remaining binding (binding, competition with immobilised ligand; 1 µM): 98%
CC1CCCN1c1nccc(-c2cnn3ncccc23)n1 (stereo not shown) — remaining binding (binding; 1 µM): 89%
CN([C@@H]1CCc2c(CC(=O)O)c3cc(S(C)(=O)=O)ccc3n2C1)S(=O)(=O)c1ccc(F)cc1 — remaining binding (cell-free assay, competition with immobilised ligand; 1 µM): 88%
CN1CCN(c2ccc(Nc3nccc(-c4cccc([N+](=O)[O-])c4)n3)cc2C(F)(F)F)CC1 — remaining binding (binding; 10 µM): 32%
C[C@H](NC(=O)c1cnc2n1[C@](C)(Cc1ccc(C#N)cc1)C(=O)N2c1cc(Cl)c(F)c(Cl)c1)C(=O)NC1(c2ccccn2)CC1 — remaining binding (cell-free assay, competition with immobilised ligand; 1 µM): 100%
Cc1cnc(Nc2ccc(C(=O)N3CCC(N4CCCC4)CC3)cc2)nc1-c1cc2ccccc2s1 — remaining binding (binding, competition with immobilised ligand; 1 µM): 43%
Cc1c(C(=O)O)cc(-c2ccc(C3CCNCC3)cc2)c2ccc(-c3ccc(C(F)(F)F)cc3)cc12 — remaining binding (cell-free assay, competition with immobilised ligand; 1 µM): 100%
O=C(c1ccc(Nc2nccc(-c3cc4ccccc4s3)n2)cc1)N1CCC(N2CCCC2)CC1 — remaining binding (binding, competition with immobilised ligand; 1 µM): 93%
CN(c1ccnc(CNc2nc(Nc3ccc4c(c3)CC(=O)N4)ncc2C(F)(F)F)n1)S(C)(=O)=O — remaining binding (cell-free assay, competition with immobilised ligand; 1 µM): 77%
C[C@@H]1CCN(c2nccc(-c3cnn4ncccc34)n2)C1 — remaining binding (binding; 1 µM): 100%
O=C(NCCCN1CCOCC1)c1ccc(Nc2nccc(-c3cc4ccccc4s3)n2)cc1 — remaining binding (binding, competition with immobilised ligand; 1 µM): 91%
CC(=O)C1=C(C)N(c2cccc(C(F)(F)F)c2)C(=O)N[C@@H]1c1ccc(C#N)nc1 — remaining binding (cell-free assay, competition with immobilised ligand; 1 µM): 81.1%
O=C(NCC1CCOCC1)c1n[nH]cc1NC(=O)c1c(F)cccc1F — remaining binding (binding, competition with immobilised ligand; 1 µM): 99%
CN(CCCC(F)(F)F)c1nccc(-c2cnn3ncccc23)n1 — remaining binding (binding; 1 µM): 94%
CNC(=O)[C@@H]1CC[C@@H](n2c(-c3ccc4cnccc4c3)nc3ccc(C(=O)NCc4cccc(C(N)=O)c4)cc32)C1 — remaining binding (binding, competition with immobilised ligand; 1 µM): 100%
F[C@@H]1CCN(c2nccc(-c3cnn4ncccc34)n2)C1 — remaining binding (binding; 1 µM): 90%
CC(=O)N1CCC(c2ccc(C(=O)NC(=N)N)cc2C(F)(F)F)CC1 — remaining binding (cell-free assay, competition with immobilised ligand; 1 µM): 98%
COc1cnc(Nc2cccc(S(N)(=O)=O)c2)nc1N1CCN(c2ccccc2)C(=O)C1 — remaining binding (binding, competition with immobilised ligand; 1 µM): 100%
N[C@H]1CCN(c2nccc(-c3cnn4ncccc34)n2)C1 — remaining binding (binding; 1 µM): 91%
CC(=O)Nc1c(C(C)=O)c(=O)n(C)c2nc(-c3ccc(Cl)cc3Cl)c(-c3ccc(Cl)cc3)cc12 — remaining binding (cell-free assay, competition with immobilised ligand; 1 µM): 100%
CN(C)c1nccc(-c2cnc3ncccn23)n1 — remaining binding (binding; 1 µM): 88%
CCC(=N\O)/C(C)=C/c1ccc(F)cc1 — remaining binding (cell-free assay, competition with immobilised ligand; 1 µM): 87%
